Screening data (PubChem)
Shown are actives, neighbours in structure and some others; about 3.7% of the full set was active somewhere.
KCNK3 inh: human KCNK3 channel inhibition, primary screen; hit rate 0.84% among 340,000; O14649; B-score at 10 µM; CHO-KCNK3 thallium flux, FluxOR fluorescence; stronger effect = lower value;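 active means B-score under library mean minus 4 SD, starting fluorescence ratio at most library mean plus 5 SD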;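 further: more negative B-score means stronger inhibition of thallium flux through KCNK3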
KCNQ1 pot: human KCNQ1 channel potentiation or activation | P51787 | CHO-K1 KCNQ1, thallium flux FluxOR fluorescence; stronger effect = higher value | B-score at 10 µM | hit rate 0.35% among 310,000 | AID 2648;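 active means fluorescence ratio B-score, a plate-corrected score, at least three library SD, with initial intensity B-score within 5 SD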
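assay system = CHO-K1 cells stably expressing KCNQ1 | medium = assay buffer, equal DMSO in all wells | timing = 37 °C overnight plating, 90-min dark dye load, 20-min compound pretreatment | measured by = kinetic FluxOR thallium fluorescence, 10-s 1-Hz baseline, 110-s post-stimulus read | measure = fluorescence change relative to baseline, converted to B score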
Kir21 block: Kir2.1 (mouse) channel inhibition | P35561 | HEK293-Kir2.1, FluxOR thallium flux fluorescence; stronger effect = lower value | B-score at 10 µM | hit rate 0.85% among 310,000 | AID 1672;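 active means fluorescence ratio B-score at or below minus 3 SD of library scores, with starting-brightness B-score within 2 SD, cut at about -4.2 in these data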;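 further: channel flux triggered by added potassium and thallium sulfate stimulus; B-score of peak minus minimum fluorescence over baseline after thallium stimulus; more negative B-score means stronger Kir2.1 block with less thallium influx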
KCNK9 block: blocks the human KCNK9 two-pore domain potassium channel; Q9NPC2; HEK293 KCNK9, FluxOR thallium flux fluorescence; stronger effect = lower value; B-score at 10 µM; hit rate 1.2% among 310,000; AID 488922;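 active means ratio B-score over 3 SD below the library mean, with starting fluorescence within 5 SD of its mean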;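 further: negative B-score means less thallium flux so channel inhibition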
Target sequence (Q9NPC2 whole entry, looked up, the tested form may be a part): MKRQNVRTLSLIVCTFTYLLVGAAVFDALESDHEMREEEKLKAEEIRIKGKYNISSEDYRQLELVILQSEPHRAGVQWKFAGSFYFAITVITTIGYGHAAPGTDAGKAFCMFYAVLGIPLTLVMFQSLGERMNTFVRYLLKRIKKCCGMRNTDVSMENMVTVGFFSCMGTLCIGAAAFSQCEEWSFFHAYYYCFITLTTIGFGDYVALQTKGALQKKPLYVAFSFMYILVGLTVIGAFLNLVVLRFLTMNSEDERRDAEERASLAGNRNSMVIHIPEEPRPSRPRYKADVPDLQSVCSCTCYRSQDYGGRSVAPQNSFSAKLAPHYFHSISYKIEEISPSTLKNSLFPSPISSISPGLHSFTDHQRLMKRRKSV
KCNQ1 block: blocks the human KCNQ1 potassium channel; hit rate 1.3% among 310,000; CHO-K1 KCNQ1, FluxOR thallium flux fluorescence; stronger effect = higher value; B-score at 10 µM; P51787;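 active means compounds whose thallium flux B-score, printed positive for inhibition, exceeds three library SD while starting fluorescence stays within three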;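 further: channel opened by potassium depolarization with thallium stimulus after 20 min compound exposure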
hERG protect: shields human hERG channel from block by proarrhythmic agents | activation (rescue from dofetilide block), less the hit threshold, % at 10 µM | CHO-hERG, FluxOR thallium flux, dofetilide IC70 present | hit rate 0.51% among 310,000 | Q12809;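 active means activation above the mean of controls blocked by dofetilide plus 5 SD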;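 further: thallium influx through hERG after potassium depolarization seen as dye fluorescence rise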
Numbers without * were called inactive; i = inactive; / = no result given; ! = not active in a repeat.

SMILES | KCNK3 inh | KCNQ1 pot | Kir21 block | KCNK9 block | KCNQ1 block | hERG protect
CCCCn1c(SCC(=O)NC2CC2)nnc1-c1ccncc1 | i | i | 0.8 | i | i | -5
COc1cc(/C=N/NC(=O)Cn2nc([N+](=O)[O-])cc2C)cc(Br)c1OCc1ccccc1 | -9.9* | i | -2.3 | i | i | -7
Cn1cc([N+](=O)[O-])c(C(=O)N/N=C/c2ccccc2)n1 | i | i | 2.2 | i | i | 4.7*
CCC(=O)Nc1cccc(NC(=O)c2ccc(C)c([N+](=O)[O-])c2)c1 | i | i | -1.2 | i | i | -22
COC(=O)c1ccccc1NC(=O)CSc1nc(NC(=O)c2ccccc2)c2c(C)c(C)oc2n1 | -10* | i | 0.19 | i | i | -3
CCn1cnc2c1c(=O)n(CC(=O)N1CCc3ccccc31)c(=O)n2Cc1ccccc1 | i | i | 0.69 | i | i | -13
O=C(Nc1ccc(Cl)c([N+](=O)[O-])c1)C(Sc1ccccc1)c1ccccc1 (configuration not stated) | i | i | 1.4 | i | 11* | -17
CN(C)c1ccc(/C=C/c2cc[n+](C)cc2)cc1 | i | i | -4.6 | i | 7* | -15
CCN(CC)S(=O)(=O)c1ccc(N2CCOCC2)c(NC(=O)c2cccc3ccccc23)c1 | i | i | 0.86 | i | i | -14
CCC(C(=O)NCCC1=CCCCC1)c1ccccc1 (configuration not stated) | i | i | -5.6* | i | i | -6
O=C(Nc1ccccc1O)C(c1ccccc1)c1ccccc1 | i | i | 0.06 | i | 6* | -25
O=C(/C=C/c1ccccc1)CC(=O)c1ccccc1O | i | i | -1.4 | i | i | 15*
CN=C(Nc1ccc(C(=O)OC)s1)c1ccccc1 | i | i | 0.06 | i | i | -1
Cc1ccc(C)c(NC(=O)C(=O)NCC2CCCN2S(=O)(=O)c2cccs2)c1 (configuration not stated) | i | i | -0.07 | -7.2* | i | -17
CCCN1C(C)C(C(=O)OCC)=CN(Cc2cccc(I)c2)S1(=O)=O (configuration not stated) | i | / | / | / | / | /
Cc1nc(NCc2cccnc2)c2c3c(sc2n1)CC(C)CC3 (configuration not stated) | i | 38* | -0.41 | i | i | 52*
CN(Cc1ccccc1)C(=O)C1CCN(S(=O)(=O)c2ccc3nc4c(c(C(=O)O)c3c2)CCCC4)CC1 | i | i | -0.61 | i | i | -1
CCCCNC(=O)CCc1c(C)nc2nc(-c3cc(OC)cc(OC)c3)nn2c1C | i | i | 0.64 | i | i | -12
O=S(=O)(c1ccc(Cl)cc1)N1CCCC(C(F)(F)F)C1 (configuration not stated) | i | i | 0.77 | i | i | -11
Cc1cccc(N2CCN(C(=O)CNC(=O)Cc3ccccc3)CC2)c1C | i | / | / | / | / | /
COc1ccccc1-n1c(-c2ccccc2)c[n+]2c1CCc1ccccc1-2 | -9.5*! | i | -14* | -7.8* | 9*! | -20
Cc1cccc(NC(=O)c2cccc(NC(=O)Cc3cccs3)c2)c1 | i | i | 0 | -6.9* | i | -9
CCN(CC)CCCNC(=O)c1cn(-c2cccc(OC)c2)c(=O)c2ccccc12 | i | i | -0.5 | i | i | 5.0*
CC(C)n1cc(NC(=O)c2cc(-c3ccccc3)on2)cn1 | i | 11* | 0.62 | i | i | -2
Cc1ccccc1-c1cc(C(=O)Nc2sc(C(=O)OC(C)C)c(C)c2C#N)c2ccccc2n1 | i | i | -1.2 | i | 10* | -7
SMILES | KCNK3 inh | KCNQ1 pot | Kir21 block | KCNK9 block | KCNQ1 block | hERG protect
Cc1cc(C=NCCO)c(C)n1-c1cc(Cl)ccc1Cl | i | i | -2.2 | i | i | -12
COc1ccc(CNCCC(c2ccccc2)c2ccc3c(c2)OCO3)cc1 (configuration not stated) | i | i | -8.1* | i | i | -16
O=C(O)CN1C(=O)/C(=C\c2cn(CC(=O)N3CCOCC3)c3ccccc23)SC1=S | i | i | -7.7 | i | 6* | -15
O=C(O)CCSc1ncnc2sc(-c3ccccc3)cc12 | i | 14* | 1.3 | i | i | 6.6*
O=C(COC(=O)CNC(=O)c1ccccc1Cl)Nc1cc(C(F)(F)F)ccc1Cl | i | / | / | / | / | /
Cc1cc(OCc2cccc(S(=O)(=O)N3CCOCC3)c2)ccc1Cl | -9.6* | / | / | / | / | /
CCOC(=O)c1ccc(NC(=O)C(C)Sc2nc(O)c(-c3ccccc3)c(=O)[nH]2)cc1 (configuration not stated) | i | i | 0.74 | i | i | -7
COc1ccc(N2CCN(C(=O)c3ccccc3F)CC2)c([N+](=O)[O-])c1 | i | i | -1.3 | i | i | -2
Cc1cc(C)cc(N(C(=O)c2csnn2)C(C(=O)NC2CCCCC2)c2ccccn2)c1 (configuration not stated) | i | i | -0.64 | i | i | -9
CC(=O)c1c(C)[nH]c(C(=O)OCC(=O)Nc2ccc(C)cc2[N+](=O)[O-])c1C | i | i | 0.02 | i | 6* | -10
CCOC(=O)C(=CNc1cc(C)ccn1)C(=O)OCC | i | i | 0.9 | i | i | 5.1*
CSc1ncc(C(C)=O)c(C)n1 | i | i | -1.1 | i | i | -8
CC(=O)c1cnc(Nc2nc(C)c3cc(C)c(C)cc3n2)nc1C | i | i | 0.01 | i | i | 7.7*
N#Cc1ccccc1OCC(=O)OCC(=O)c1ccc2c(c1)NC(=O)CO2 | i | i | 0.07 | i | i | 5.4*
O=C(/C=C/c1ccc(Br)o1)NCc1ccccc1 | i | i | -0.18 | -6.8* | i | -6
O=S(=O)(Nc1cccc(-n2cnnn2)c1)c1cccc(Cl)c1 | i | 8* | -0.04 | i | i | -9
Cc1cc(C(=O)OCC(=O)NC(C)c2ccc(F)cc2)c(C)o1 (configuration not stated) | i | / | / | / | / | /
Clc1ccc(OCc2cc(-c3ccccc3)no2)c(Cl)c1 | i | i | 1.8 | -7.4* | i | 0
O=C(NC(=S)N1CCc2ccccc21)c1ccccc1Br | i | 45* | 0.15 | i | i | 52*
Nc1nc2c(s1)COc1ccccc1-2 | i | i | -0.19 | i | i | -5
COc1cc(OC)cc(C(=O)NNC(=O)C(=O)Nc2cc(OC)c(Cl)cc2OC)c1 | i | 32* | -1.2 | i | i | 51*
